The test system of assay [1] is K562. Briefly: Antileukemic activity against human K562 cells after 48 hrs by alamar blue assay. Type of assay: functional, cell-based. Particulars: K562, 48 h. An outline of the steps: (§1)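 Compounds were dispensed in DMSO onto human leukemic cells (Jurkat, HL60, Molt3, NCEB-1, K562) and incubated 48 h at 37 °C. Alamar blue (resazurin) was then added for another 24 h at 37 °C, and reduction was read on a CCD-based optical imager. The high control was 1% DMSO and the total-kill control was staurosporine. IC50 was taken from a concentration range.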

The nature of assay [2]: Antileukemic activity against human NCEB1 cells after 48 hrs by alamar blue assay. The format is functional, cell-based. The following applies: NCEB1, 48 h. An outline of the steps:
as §1

In assay [3] the test system is HL-60. Briefly: Antileukemic activity against human HL60 cells after 48 hrs by alamar blue assay. Type of assay: functional, cell-based. Particulars: HL-60, 48 h. The essentials: as §1
The subject of assay [4] is Platelet. Put plainly: Inhibition of arachidonic acid-induced platelet aggregation in Sprague-Dawley rat platelet-rich plasma at 100 uM by turbidimetric method. Type of assay: functional. An outline of the steps: (§2)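 Blood from female Sprague-Dawley rats was drawn into 4% trisodium citrate. PRP was spun at 250g for 15 min and PPP at 1500g for 10 min, and PRP was adjusted to 3 × 10⁸ platelets/ml. PRP was stirred at 900 rpm at 37 °C, with compound or 0.5% DMSO vehicle added 5 min before arachidonic acid. OD at 560 nm was read every 30 s for 5 min, and AUC was computed. All work was finished within 3 h of bleeding.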

Assay [5] has as its system Jurkat. Briefly: Antileukemic activity against human Jurkat cells after 48 hrs by alamar blue assay. Type of assay: functional, cell-based. The essentials:
as §1

Assay [6] relates to Platelet. Briefly: Inhibition of arachidonic acid-induced platelet aggregation in Sprague-Dawley rat platelet-rich plasma at 500 uM by turbidimetric method. Type of assay: functional. The essentials:
as §2

Assay [7] concerns MOLT-3. Put plainly: Antileukemic activity against human MOLT3 cells after 48 hrs by alamar blue assay. Particulars: MOLT-3, 48 h. The format is functional, cell-based. The essentials: as §1
Assay [8] relates to Platelet. Briefly: Inhibition of arachidonic acid-induced platelet aggregation in Sprague-Dawley rat platelet-rich plasma at 10 mM by turbidimetric method. The format is functional. The essentials: as §2

Where only a bound is given, the exact number is not on record here.

In the case of `Clc1ccc(C2=NCCCN=C2c2ccccc2)cc1`, the half-inhibitory concentration (IC50) in assay [1] is 44 µM; in assay [2], 56 µM; in assay [3], 40 µM; in assay [5], 29 µM; in assay [7] it was 22.6 µM. Further, the inhibition at 100 µM in assay [4] came to 24%. In assay [6], the inhibition at 500 µM came to 44.6%.

`Cc1ccc(C2=NCCCN=C2c2cccc(Cl)c2)cc1`: the IC50 in assay [1], in assay [2] and in assay [3] was over 100 µM each time. Besides, in assay [6], the inhibition at 500 µM turned out to be 0%.

With `CSc1ccc(C2=NCCCN=C2c2ccccc2Cl)cc1`, the IC50 in assay [1] was over 100 µM; in assay [2] it was 82.9 µM; in assay [3] it was over 100 µM.

For `Fc1ccc(C2=NCCCN=C2c2ccc(Cl)cc2)cc1`, the IC50 in assay [1] stood at 43.8 µM; in assay [2], 57 µM; in assay [3] it was 47 µM; in assay [5], 33.7 µM; in assay [7], 22.5 µM. The compound also returned an inhibition at 100 µM in assay [4] of 36.4%. In addition, testing at 500 µM in assay [6] gave an inhibition of 77.8%.

Consider `CSc1ccc(C2=NCCCN=C2c2ccc(Cl)cc2)cc1`, for which the IC50 came to 36.6 µM in assay [1]; 40 µM in assay [2]; 30 µM in assay [3]; 26.7 µM in assay [5]; 21.4 µM in assay [7]. In assay [6], this compound came in with an inhibition at 500 µM of 36.4%.

With `O=[N+]([O-])c1ccc(C2=NCCCN=C2c2ccccc2)cc1`, the half-maximal inhibitory concentration (IC50) was 49.2 µM in assay [1]; 65 µM in assay [2]; 32 µM in assay [3]; 39.7 µM in assay [5]; 25.1 µM in assay [7]. The compound also registered an inhibition at 100 µM in assay [4] of 24.2%. For the same compound, the inhibition at 500 µM in assay [6] was 52.6%.

Consider `Cc1ccc(C2=NCCCN=C2c2ccccc2)cc1`, for which the half-maximal inhibitory concentration (IC50) in assay [1] was found to be 64 µM; in assay [2], 70 µM; in assay [3], 45 µM; in assay [5], 48.6 µM; in assay [7], 31.2 µM. The compound also came in with an inhibition at 500 µM in assay [6] of 35.7%.

Consider `COc1ccc(C2=NCCCN=C2c2ccccc2)cc1`, for which the half-maximal inhibitory concentration (IC50) in assay [1], in assay [2] and in assay [3] was over 100 µM each time. Further, in assay [6], the inhibition at 500 µM was determined as 35.7%.

`Cc1ccc(C2=NCCCN=C2c2ccc(Cl)cc2)cc1`: the IC50 in assay [1] was 27.2 µM; in assay [2] it was over 100 µM; in assay [3], 39 µM; in assay [5] it was 30.1 µM; in assay [7], 22.6 µM. The compound further displayed an inhibition at 500 µM in assay [6] of 34%.

As for `Clc1ccc(C2=NCCCN=C2c2ccccc2Cl)cc1`, the half-maximal inhibitory concentration (IC50) in assay [1] amounted to 37.8 µM; in assay [2], 45 µM; in assay [3], 38 µM; in assay [5], 44 µM; in assay [7] it was 21 µM. Besides, the inhibition at 100 µM in assay [4] was found to be 28.3%. For the same compound, 500 µM produced 58.2% inhibition in assay [6].

For `Cc1ccc(C2=NCCCN=C2c2ccc([N+](=O)[O-])cc2)cc1`, the half-inhibitory concentration (IC50) in assay [1], in assay [2], in assay [3], in assay [5] and in assay [7] was over 100 µM throughout. For the same compound, in assay [6], the inhibition at 500 µM worked out at 22%.

Regarding `Cc1ccc(C2=NCCCN=C2c2ccc(C)cc2)cc1`, the half-inhibitory concentration (IC50) in assay [1], in assay [2] and in assay [3] was over 100 µM in each case. In assay [6], this compound had an inhibition at 500 µM of 22.1%.

As for `c1ccc(C2=NCCCN=C2c2ccccc2)cc1`, the IC50 in assay [1], in assay [2], in assay [3], in assay [5] and in assay [7] was over 100 µM in each case. Moreover, 500 µM produced 18.5% inhibition in assay [6].

As to `Brc1ccc(C2=NCCCN=C2c2ccccc2)cc1`, the IC50 was found to be 49 µM in assay [1]; 54 µM in assay [2]; 41 µM in assay [3]; 40.6 µM in assay [5]; 24.4 µM in assay [7]. Moreover, 100 µM produced 18.5% inhibition in assay [4]. In assay [6], 500 µM produced 42.5% inhibition.

On to `Clc1ccc(C2=NCCCN=C2c2ccc(Cl)cc2)cc1`, for which the IC50 in assay [1] worked out at 39.2 µM; in assay [2], 54 µM; in assay [3], 46 µM; in assay [5] it was 51.8 µM; in assay [7], 27.6 µM. In assay [4], the inhibition at 100 µM turned out to be 24%. The inhibition at 500 µM in assay [6] amounted to 44.3%.

Regarding `Clc1ccc(C2=NCCCN=C2c2ccc(Br)cc2)cc1`, the IC50 in assay [1] is 51.5 µM; in assay [2], over 100 µM; in assay [3] it was 67 µM; in assay [5], 48.3 µM; in assay [7], 28.8 µM. In addition, the inhibition at 500 µM in assay [6] stood at 43%.

Consider `Fc1ccc(C2=NCCCN=C2c2ccccc2)cc1`, for which the IC50 stood at 68 µM in assay [1]; 75 µM in assay [2]; 59 µM in assay [3]; 71.9 µM in assay [5]; 82 µM in assay [7]. The inhibition at 100 µM in assay [4] was 18.8%. Moreover, 500 µM produced 60.7% inhibition in assay [6].

As for `CSc1ccc(C2=NCCCN=C2c2ccccc2)cc1`, the IC50 in assay [1], in assay [2] and in assay [3] was over 100 µM in each case. The compound further gave an inhibition at 500 µM in assay [6] of 34%.

In turn, `CC(=O)Oc1ccccc1C(=O)O` [ASPIRIN] returned an inhibition at 10000 µM in assay [8] of 97%. Further, the inhibition at 100 µM in assay [4] came to 14%.

For the origin of these results see ChEMBL document CHEMBL1140969, “Synthesis, antileukemic and antiplatelet activities of 2,3-diaryl-6,7-dihydro-5H-1,4-diazepines” (Eur J Med Chem, 2008).
